The array DNA melting data of Ke et al. (doi:10.1101/2024.01.08.574731)

Columns and labels:
[1] = melting temperature; fluorescence melt of hairpins on a sequencing array, two-state fit, raised by 9.35 °C to match UV melts; conditions: sodium 0.088 M
Method in brief: (§1)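 Melting temperature and folding enthalpy were obtained by bootstrapped two-state fitting. Fits used Cy3 fluorescence of library hairpins with annealed Cy3 and quencher oligos on a sequenced MiSeq flow cell, imaged in 50 mM Na-HEPES pH 8.0, 25 mM NaCl in 2.5 °C steps up to 60 °C and normalised to pre-quench Cy3 and control constructs. Four replicates were combined by inverse-variance weighting, and fitted temperatures were raised by 9.35 °C to match UV melts.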

[2] = folding enthalpy; higher = less favourable; fluorescence melt of hairpins on a sequencing array, two-state fit; conditions: sodium 0.088 M
Method in brief: as §1

Sequence	Tm [1]	folding enthalpy [2]
GATCGGCCGCCCGATC ((((((....))))))	60.5 °C	-40.4 kcal/mol
GATCGGCCTCCCGATC ((((((....))))))	55.8 °C	-35 kcal/mol
GATCGGCGAAAGCCAATC (((.(((....))).)))	43.7 °C	-17.1 kcal/mol
GATCGGCGACCCGATC ((((((....))))))	55.6 °C	-34.2 kcal/mol
GATCGGCGACCGATC ((((((...))))))	56.4 °C	-34.2 kcal/mol
GATCGGCGGCCCGATC ((((((....))))))	55.5 °C	-35.4 kcal/mol
GATCGGCGGCCGATC ((((((...))))))	58.1 °C	-49.3 kcal/mol
GATCGGCGGGCCGATC ((((((....))))))	66.9 °C	-38.9 kcal/mol
GATCGGCGTACCGATC ((((((....))))))	59.5 °C	-38.2 kcal/mol
GATCGGCGTCCCGATC ((((((....))))))	55.4 °C	-40.3 kcal/mol
GATCGGGAACCCGATC ((((((....))))))	63.7 °C	-42.4 kcal/mol
GATCGGGACGCCGATC ((((((....))))))	59.5 °C	-36.6 kcal/mol
GATCGGGCAACCGATC ((((((....))))))	65.4 °C	-34.4 kcal/mol
GATCGGGCAGCCGATC ((((((....))))))	59.3 °C	-40.3 kcal/mol
GATCGGGCCACCGATC ((((((....))))))	67.5 °C	-39.5 kcal/mol
GATCGGGCTCCGATC ((((((...))))))	58.3 °C	-35.8 kcal/mol
GATCGGGGAAACCTGATC ((((.((....)).))))	49.2 °C	-43.8 kcal/mol
GATCGGGGCACCGATC ((((((....))))))	65.9 °C	-34.9 kcal/mol
GATCGGGGCCCCGATC ((((((....))))))	68.6 °C	-55 kcal/mol
GATCGGGGCGCCGATC ((((((....))))))	58.4 °C	-39 kcal/mol
GATCGGGGCTCCGATC ((((((....))))))	59.4 °C	-34.5 kcal/mol
GATCGGGGTCCCGATC ((((((....))))))	61 °C	-39.5 kcal/mol
GATCGGGTCCCCGATC ((((((....))))))	61.3 °C	-40.4 kcal/mol
GATCGGGTTACCGATC ((((((....))))))	67.3 °C	-35.8 kcal/mol

Sequence	Tm [1]	folding enthalpy [2]
GATCGGTAAACCGATC ((((((....))))))	56.2 °C	-40.7 kcal/mol
GATCGGTAGACCGATC ((((((....))))))	57 °C	-41.1 kcal/mol
GATCGGTCTCCCGATC ((((((....))))))	56.1 °C	-41 kcal/mol
GATCGGTGCGCCGATC ((((((....))))))	66.9 °C	-36.9 kcal/mol
GATCGGTGGCCCGATC ((((((....))))))	57.1 °C	-37.6 kcal/mol
GATCGGTGTACCGATC ((((((....))))))	65.8 °C	-36.3 kcal/mol
GATCGGTGTGCCGATC ((((((....))))))	64.8 °C	-33.2 kcal/mol
GATCGGTTCCCGATC ((((((...))))))	59.3 °C	-39.3 kcal/mol
GATCGGTTCGCCGATC ((((((....))))))	61.4 °C	-45 kcal/mol
GATCGGTTGCCGATC ((((((...))))))	59.1 °C	-28.6 kcal/mol
GATCGGTTTCCGATC ((((((...))))))	59 °C	-34.7 kcal/mol
GATCGTAAAGACGATC ((((((....))))))	51.1 °C	-31.4 kcal/mol
GATCGTAACAACGATC ((((((....))))))	55 °C	-35.4 kcal/mol
GATCGTAACCACGATC ((((((....))))))	54.8 °C	-35.8 kcal/mol
GATCGTAAGAACGATC ((((((....))))))	50.5 °C	-35.1 kcal/mol
GATCGTAAGACGATC ((((((...))))))	54.2 °C	-42.3 kcal/mol
GATCGTAATACGATC ((((((...))))))	53.5 °C	-41.5 kcal/mol
GATCGTACATACGATC ((((((....))))))	54.9 °C	-41.2 kcal/mol
GATCGTACCAACGATC ((((((....))))))	55.5 °C	-36.7 kcal/mol
GATCGTACCCACGATC ((((((....))))))	54.1 °C	-40 kcal/mol
GATCGTAGGACGATC ((((((...))))))	54.7 °C	-44.2 kcal/mol
GATCGTAGTAACGATC ((((((....))))))	55.7 °C	-41.5 kcal/mol
GATCGTATAGACGATC ((((((....))))))	53 °C	-38.1 kcal/mol
GATCGTATGGACGATC ((((((....))))))	56.5 °C	-27 kcal/mol

Sequence	Tm [1]	folding enthalpy [2]
GATCGTATGTACGATC ((((((....))))))	56.8 °C	-37.7 kcal/mol
GATCGTATTACGATC ((((((...))))))	57 °C	-36.1 kcal/mol
GATCGTATTCACGATC ((((((....))))))	55.1 °C	-34.7 kcal/mol
GATCGTCATTACGATC ((((((....))))))	54.8 °C	-38.5 kcal/mol
GATCGTCCAGACGATC ((((((....))))))	59.8 °C	-42.3 kcal/mol
GATCGTCCGACGATC ((((((...))))))	53.9 °C	-40.9 kcal/mol
GATCGTCCTGACGATC ((((((....))))))	59.4 °C	-46.3 kcal/mol
GATCGTCGAGACGATC ((((((....))))))	60 °C	-36.9 kcal/mol
GATCGTCGCAACGATC ((((((....))))))	56.2 °C	-38.1 kcal/mol
GATCGTCGGACGATC ((((((...))))))	53.8 °C	-38.9 kcal/mol
GATCGTCGTACGATC ((((((...))))))	60.4 °C	-29.3 kcal/mol
GATCGTCGTCACGATC ((((((....))))))	53.5 °C	-40.6 kcal/mol
GATCGTCGTGACGATC ((((((....))))))	63.4 °C	-50 kcal/mol
GATCGTCTAAACGATC ((((((....))))))	56.1 °C	-43 kcal/mol
GATCGTCTACACGATC ((((((....))))))	53.9 °C	-39.8 kcal/mol
GATCGTCTGGACGATC ((((((....))))))	57.5 °C	-42.6 kcal/mol
GATCGTCTTGACGATC ((((((....))))))	66.3 °C	-35.9 kcal/mol
GATCGTGACACGATC ((((((...))))))	59.9 °C	-40.4 kcal/mol
GATCGTGAGCACGATC ((((((....))))))	55.9 °C	-37.1 kcal/mol
GATCGTGATTACGATC ((((((....))))))	56 °C	-38.8 kcal/mol
GATCGTGCGAAAGCAATC (((..(((....))))))	23.5 °C	-6.96 kcal/mol
GATCGTGCGACGATC ((((((...))))))	56.8 °C	-38.4 kcal/mol
GATCGTGCTACGATC ((((((...))))))	57.3 °C	-41 kcal/mol
GATCGTGGAAACGTGATC ((((..(....)..))))	37.3 °C	-17.1 kcal/mol

Sequence	Tm [1]	folding enthalpy [2]
GATCGTGGATACGATC ((((((....))))))	60.7 °C	-51.4 kcal/mol
GATCGTGTCTACGATC ((((((....))))))	59.8 °C	-38.3 kcal/mol
GATCGTGTGACGATC ((((((...))))))	54.7 °C	-40.1 kcal/mol
GATCGTGTGCACGATC ((((((....))))))	59.9 °C	-39.3 kcal/mol
GATCGTTAAAACGATC ((((((....))))))	54.5 °C	-35.6 kcal/mol
GATCGTTAAACGATC ((((((...))))))	53.2 °C	-34.6 kcal/mol
GATCGTTATGACGATC ((((((....))))))	55.9 °C	-38.6 kcal/mol
GATCGTTCACACGATC ((((((....))))))	54.5 °C	-40.3 kcal/mol
GATCGTTCATACGATC ((((((....))))))	54.9 °C	-46.9 kcal/mol
GATCGTTCCCACGATC ((((((....))))))	53.8 °C	-43.2 kcal/mol
GATCGTTCGAACGATC ((((((....))))))	56.6 °C	-53.9 kcal/mol
GATCGTTCGACGATC ((((((...))))))	55.7 °C	-38.2 kcal/mol
GATCGTTGAGACGATC ((((((....))))))	58.1 °C	-39.4 kcal/mol
GATCGTTGGAACGATC ((((((....))))))	54.4 °C	-42.4 kcal/mol
GATCGTTGGTACGATC ((((((....))))))	55.2 °C	-38.4 kcal/mol
GATCGTTGTAACGATC ((((((....))))))	58.4 °C	-48.8 kcal/mol
GATCGTTTAAACGATC ((((((....))))))	56.1 °C	-48.9 kcal/mol
GATCGTTTAACGATC ((((((...))))))	55.7 °C	-36.6 kcal/mol
GATCGTTTCACGATC ((((((...))))))	58.6 °C	-33.5 kcal/mol
GATCGTTTCCACGATC ((((((....))))))	54 °C	-40.5 kcal/mol
GATCGTTTTACGATC ((((((...))))))	60.1 °C	-40.8 kcal/mol
GATCTAAACATAGATC ((((((....))))))	37 °C	-26.9 kcal/mol
GATCTAAACGTAGATC ((((((....))))))	35.8 °C	-28.7 kcal/mol
GATCTAACCTAGATC ((((((...))))))	38.1 °C	-29 kcal/mol
